We go through four compounds from ChEMBL document CHEMBL1141864, “Structure-activity relationships in 1,4-benzodioxan-related compounds. 8.(1) {2-[2-(4-chlorobenzyloxy)phenoxy]ethyl}-[2-(2,6-dimethoxyphenoxy)ethyl]amine (clopenphendioxan) as a tool to highlight the involvement of alpha1D- and alpha1B-adrenoreceptor subtypes in the regulation of human PC-3 …” (J Med Chem, 2005).

Structures are written as SMILES. Activity calls are given as the source filed them. The rule behind the calls is not given here.

Experiment [1] deals with T1, Alpha-1A adrenergic receptor (Rattus norvegicus) (UniProt P43140).
T1 sequence (whole entry): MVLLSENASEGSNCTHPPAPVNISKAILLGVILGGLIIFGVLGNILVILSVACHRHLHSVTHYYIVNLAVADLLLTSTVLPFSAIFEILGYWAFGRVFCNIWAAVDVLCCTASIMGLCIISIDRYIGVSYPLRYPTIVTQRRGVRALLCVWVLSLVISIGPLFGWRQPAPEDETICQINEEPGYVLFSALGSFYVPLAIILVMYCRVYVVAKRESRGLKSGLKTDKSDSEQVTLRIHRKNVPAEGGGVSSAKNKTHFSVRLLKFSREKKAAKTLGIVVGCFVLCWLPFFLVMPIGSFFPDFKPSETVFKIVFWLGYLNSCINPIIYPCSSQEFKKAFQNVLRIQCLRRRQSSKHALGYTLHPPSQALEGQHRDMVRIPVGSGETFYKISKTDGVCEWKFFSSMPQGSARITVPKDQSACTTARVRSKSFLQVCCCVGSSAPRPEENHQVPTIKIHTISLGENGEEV
Kind of experiment: ADRA1A blocking activity assessed by antagonism of (-)-NE induced contractions on isolated rat prostatic vas deferens. The class given is functional, tissue-based. The method in brief: (§1)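 Isolated rat tissue: each antagonist concentration tested four times over 0.01–1 μM; pK_B calculated by van Rossum method from shifts of (-)-noradrenaline contraction curves (vas deferens, α1A; thoracic aorta, α1D) or (-)-phenylephrine contraction curves (spleen, α1B).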

Experiment [2] concerns the target T2, Alpha-1B adrenergic receptor (Rattus norvegicus) (UniProt P15823).
T2 sequence (whole entry): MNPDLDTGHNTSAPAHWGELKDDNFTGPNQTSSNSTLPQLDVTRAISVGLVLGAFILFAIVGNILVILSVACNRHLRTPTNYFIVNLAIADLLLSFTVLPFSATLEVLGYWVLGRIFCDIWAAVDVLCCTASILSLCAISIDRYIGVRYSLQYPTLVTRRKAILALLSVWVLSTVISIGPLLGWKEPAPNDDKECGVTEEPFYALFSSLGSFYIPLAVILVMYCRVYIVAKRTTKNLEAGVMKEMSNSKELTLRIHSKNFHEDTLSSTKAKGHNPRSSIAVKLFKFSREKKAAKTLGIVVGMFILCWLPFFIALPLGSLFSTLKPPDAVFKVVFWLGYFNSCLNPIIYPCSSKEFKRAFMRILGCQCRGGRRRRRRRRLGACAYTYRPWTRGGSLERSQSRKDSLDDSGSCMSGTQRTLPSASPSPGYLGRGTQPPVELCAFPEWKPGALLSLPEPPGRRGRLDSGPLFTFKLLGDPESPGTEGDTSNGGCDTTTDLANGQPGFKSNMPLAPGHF
Kind of experiment: ADRA1B blocking activity assessed by antagonism of (-)-phenylephrine induced contractions on isolated rat spleen. The experiment is classed as functional, tissue-based. The method in brief:
as §1

Experiment [3] has as its system PC-3. Put plainly: Cytotoxic activity on human PC3 prostate cancer cells by SRB assay. The class given is functional. Particulars: Homo sapiens, PC-3. The method in brief: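 NCI-protocol SRB assay on PC-3 cells grown in DMEM/10% FBS/2 mM glutamine. Seeded 24 h, then compounds in medium for 48 h at 37 °C, 5% CO2, in quadruplicate. A time-zero plate was read. Cells TCA-fixed, stained with 0.4% SRB, absorbance at 520 nm. GI50, TGI and LC50 interpolated from % growth versus log concentration.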
For orientation: Sulforhodamine B stains cellular protein and so reports cell mass.

Experiment [4] addresses T3, Alpha-1D adrenergic receptor (Rattus norvegicus) (UniProt P23944).
T3 sequence (whole entry): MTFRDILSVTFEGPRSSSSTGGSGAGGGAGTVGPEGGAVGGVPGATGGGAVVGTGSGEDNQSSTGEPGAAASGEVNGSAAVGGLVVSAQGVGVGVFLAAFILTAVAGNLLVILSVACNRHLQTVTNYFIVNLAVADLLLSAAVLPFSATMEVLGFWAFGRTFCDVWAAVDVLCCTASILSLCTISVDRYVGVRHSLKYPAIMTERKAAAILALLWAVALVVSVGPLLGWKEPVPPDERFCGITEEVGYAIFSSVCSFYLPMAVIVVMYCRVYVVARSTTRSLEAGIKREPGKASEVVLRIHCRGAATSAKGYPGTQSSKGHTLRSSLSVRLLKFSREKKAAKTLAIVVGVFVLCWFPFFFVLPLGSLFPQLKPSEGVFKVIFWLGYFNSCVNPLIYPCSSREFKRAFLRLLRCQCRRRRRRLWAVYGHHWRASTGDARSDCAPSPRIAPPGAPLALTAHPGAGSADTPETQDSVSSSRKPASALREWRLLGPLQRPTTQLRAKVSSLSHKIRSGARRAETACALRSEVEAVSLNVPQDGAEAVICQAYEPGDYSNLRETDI
Kind of experiment: ADRA1D blocking activity assessed by antagonism of (-)-NE induced contractions on isolated rat thoracic aorta. The experiment is classed as functional, tissue-based. The method in brief:
as §1

The subject of experiment [5] is PC-3. Put plainly: Inhibition of NE-induced increase of PC3 cell proliferation using ELISA BrdU. The experiment is classed as functional, cell-based. Particulars: Homo sapiens. The method in brief: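 PC-3 cells (7×10^4/well) plated 24 h, then given noradrenaline (0–50 μM) alone or with antagonist (1 μM, or 0.5 μM for one compound) for 16 h. BrdU added for the last 4 h and read by colorimetric ELISA as % growth; mean ± SD of three experiments.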
(ELISA stands for enzyme-linked immunosorbent assay.)

Experiment [6] concerns PC-3. Kind of experiment: Ability to stimulate PC3 cell proliferation by BrdU incorporation using colorimetric ELISA at 50 uM. The experiment is classed as functional, Homo sapiens. The essentials:
(§2)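 PC-3 cells (DMEM, 10% FBS, 2 mM L-glutamine) seeded at 7 × 10⁴/well, settled 24 h at 37 °C, 5% CO₂. NE added (0, 0.1, 1, 10, 50 μM) for 16 h. BrdU present during the last 4 h; incorporation read by colorimetric BrdU cell-proliferation ELISA. Expressed as % growth vs untreated. Mean ± SD of three separate experiments.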
Background: Incorporation of labelled thymidine or its analogues reports DNA synthesis.

The subject of experiment [7] is PC-3. Put plainly: Ability to stimulate PC3 cell proliferation by BrdU incorporation using colorimetric ELISA at 10 uM. The experiment is classed as functional, Homo sapiens. The method in brief:
as §2

In experiment [1], `CCOc1ccc(COc2ccccc2OCCNCCOc2c(OC)cccc2OC)cc1` showed a pKb of 8.5. The compound further had a pKb in experiment [2] of 8.23. In experiment [3], this compound registered a 50% growth inhibitory concentration (GI50) of 5.2 µM, an LC50 (50% lethal concentration) of 51.3 µM and a TGI of 18.2 µM. Further, the pKb in experiment [4] came to 9.11.

`COc1cc2nc(N3CCN(C(=O)C4COc5ccccc5O4)CC3)nc(N)c2cc1OC` (centres undefined) [DOXAZOSIN]: the outcome in experiment [5] was inactive. In addition, the pKb in experiment [1] turned out to be 8.69; in experiment [2] it was 9.51; in experiment [4], 8.97. In experiment [3], this compound yielded a TGI of 49 µM.

For `NC[C@H](O)c1ccc(O)c(O)c1` [NOREPINEPHRINE], the results for the Activity in experiment [6] and in experiment [7] were 65% and 33%, respectively.

Turning to `COc1cccc(OC)c1OCCNCCOc1ccccc1OCc1ccc(OC(C)C)cc1`, the pKb in experiment [1] came out at 8.17; in experiment [2], 8.62; in experiment [4] it was 9.14. This compound also had a GI50 in experiment [3] of 2 µM. In addition, the LC50 (50% lethal concentration) in experiment [3] came to 63.1 µM. In experiment [3], this compound showed a TGI of 17.8 µM.

A word on the pKb: it is −log10 of the Kb, conventionally taken in molar units. What is called GI50 is the concentration at which growth is held to half of that of the control. Broadly, the TGI is the concentration at which net growth stops. A higher TGI goes with less potent growth arrest.
